The record followed here is article PMC5222895 (Drugs & Aging, 2016).

What all share (format): in vivo, human
A short description of data set [1]: Free serum insulin aspart pharmacokinetics after single subcutaneous dosing. As to conditions: single s.c. 0.2 U/kg. The gist of the method:
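Same crossover dosing (0.2 U/kg s.c., fasted). Blood sampled before dosing, every 2 min to 20 min, every 5 min to 80 min, every 10 min to 2 h, every 15 min to 3 h, then 3.5–12 h. Free (PEG-precipitated) serum insulin aspart measured by validated specific ELISA, LLOQ 10 pmol/L. Pre-LLOQ concentrations imputed by compartmental modelling for initial AUC portion.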

The subject of data set [2] is subjects with type 1 diabetes mellitus. As to the kind of experiment: Euglycaemic glucose clamp. As to conditions: single s.c. 0.2 U/kg. The gist of the method:
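Single 0.2 U/kg s.c. dose into the lower abdominal wall in randomised two-visit crossover (3–12 day washout), elderly (≥65 y) and younger (18–35 y) T1DM subjects, morning after overnight fast. Euglycaemic clamp, BG target 5.5 mmol/L, up to 12 h. GIR logged every minute. Partial and total AUCGIR taken from raw profiles. Least square means; age-group ratios with 95% CI.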

The test system is the same in data set [3]. Description: Safety assessments. An outline of the steps:
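Monitored from dosing to follow-up 7–21 days after second dose: adverse events, injection-site local tolerability, hypoglycaemic episodes, laboratory safety, physical exam, vital signs, ECG. Hypoglycaemia confirmed if severe (ADA, third-party assistance) or plasma glucose <3.1 mmol/L. Summarised descriptively for subjects receiving at least one dose.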

Setting [4] is: elderly (≥65 years) T1DM, least square mean, n = 30.
[5] abbreviates: elderly and younger adults with T1DM, single s.c. 0.2 U/kg.

Regarding insulin aspart, in data set [1] (age group ratio, T1DM), the “AUCIAsp,0-t, ratio of elderly/younger adults [95% CI]” value is 1.32 [1.09–1.59] and the “C max, ratio of elderly/younger adults [95% CI]” value is 1.20 [0.96–1.50]. Besides, in data set [1] (setting [4]), the “t Early 50% Cmax” value worked out at 28.0 min and the t max turned out to be 1.07 h. The “C max (maximum insulin aspart concentration)” value in data set [1] (elderly T1DM, least square mean, n = 30) worked out at 0.3676 nM. Further, the “GIRmax, ratio of elderly/younger adults [95% CI]” value in data set [2] (age group ratio, T1DM) was 0.78 [0.60–1.01]. Also, in data set [2] (age group ratio, T1DM, primary endpoint for faster aspart), the “AUCGIR,0-t, ratio of elderly/younger adults [95% CI]” value was 0.85 [0.67–1.07]. The “AUCGIR,0-t (total glucose-lowering effect)” value in data set [2] (elderly T1DM, clamp up to 12 h, least square mean, n = 22) was determined as 1012.5 mg/kg. Besides, the Injection-site reactions entry in data set [3] (during the trial) is recorded as “no injection-site reactions”. Also, in data set [3] (setting [5]), the “Adverse events of moderate intensity” value was “eight”, the Serious adverse events entry is reported as “no serious adverse events” and the Tolerability entry is listed as “well-tolerated”. Also, in data set [3] (severe (ADA) or plasma glucose <3.1 mmol/L, during the trial), the Confirmed hypoglycaemic episodes entry is “No confirmed hypoglycaemic episodes”.
